Source: PubChem BioAssay
Only a selection was taken, and hits are over-represented in it overall.
XBP1 UPR activ = adaptive UPR (XBP1) activation; CHO-XBP1 luciferase reporter, IRE1-XBP1 UPR activation, luminescence; percent of tunicamycin response, DMSO as zero; activation, % at 20 µM; 0.33% of 330,000 active;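 active means versus positive control, 20 µM dose yields 30% or more activation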
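assay system = CHO-XBP1 luciferase reporter cells | amount = 1000 cells/well | buffer or medium = F12 plus 10% FBS | compound dosing = single point, 20 µM final compound, 1% DMSO | incubation = 16-18 h cell attachment at 37 °C, then 6 h compound exposure | detection = Steady-Glo luminescence read | controls = tunicamycin 10 µg/mL and vehicle-only wells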
A1 inh = inhibitors of the anti-apoptotic protein A1, read as caspase activation | MEF A1-2A-BIM cells, Caspase-Glo 3/7 luminescence, 3 h; percent of clofoctol response, vehicle zero | caspase activation, % (test concentration not listed) | 0.066% of 330,000 active | AID 2462;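 active means over half of replicate activation scores above 10%, or exactly half above 10 with the replicate mean above 10; inconclusive means replicate mean below 10 yet half the replicates above 10; inactive means over half of replicates below 10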
CHOP inh = CHOP inhibition in unfolded protein response; AID 2732; 3.8% of 220,000 active; CHO-K1 CHOP-promoter luciferase, tunicamycin-induced, 15-18 h; inhibition, % at 10 µM;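 active means compounds that reduced the stress-induced luciferase reporter signal by more than about 70% of percent inhibition, limit read from the data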
CHOP UPR activ = activators of apoptotic arm of unfolded protein response (CHOP); CHO-CHOP luciferase reporter, UPR activation, luminescence; percent of tunicamycin response over DMSO baseline; activation, % at 10 µM; 0.34% of 330,000 active; AID 449763;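 active means at 10 µM dose, activation of 40% or more, normalized to positive control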
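System: CHO-CHOP luciferase reporter cell line | Buffer or medium: F12 medium containing 10% fetal bovine serum | Doses: One dose, 10 µM in 0.5% DMSO | Times: 6 h compound exposure at 37 °C after overnight seeding | Signal: Luciferase luminescence | Read-out: % activation vs tunicamycin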
CHOP UPR conf = confirmation of apoptotic unfolded protein response (CHOP) activators | shares compounds with CHOP UPR activ | activation, % at 10 µM | 64% of 1,000 active | CHO-CHOP cells, CHOP-luciferase reporter luminescence; percent of tunicamycin response, DMSO as zero; in the data active means activation above about 33%
XBP1 UPR conf = adaptive UPR (XBP1) activation, confirmed; CHO-XBP1 IRE1-XBP1 luciferase reporter, luminescence; activation, % at 20 µM; 63% of 1,000 active; shares compounds with XBP1 UPR activ; AID 485299;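 active means reporter signal at least 30% of the positive control's activation in two or more of four replicate wells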
A number is an active result; - = inactive; ? = inconclusive; . = not tested or not shown.

SMILES	XBP1 UPR activ	A1 inh	CHOP inh	CHOP UPR activ	CHOP UPR conf	XBP1 UPR conf
COc1cccc(C(=O)CC(=O)C(=O)Nc2cc(OC)c(OC)c(OC)c2)c1	-	-	.	-	.	.
O=C(Nc1nc(-c2ccc3ccccc3c2)cs1)c1ccc(N2C(=O)CCC2=O)cc1	45	-	-	76	56	47
CN(C)CC(CCC(CN(C)C)C(O)(c1ccccc1)c1ccccc1)C(O)(c1ccccc1)c1ccccc1 (stereo not given)	35	.	.	77	84	43
Cc1[nH]c2ccccc2c1/C=N/Nc1ccc([N+](=O)[O-])cc1	.	-	-	.	.	.
O=C(C[C@H]1C[C@H](C(=O)N2CCCCC2)[C@@]2(CCc3ccccc3)c3[nH]c4ccc(Cl)cc4c3CCN2C1=O)NCCC1=CCCCC1	144	.	.	55	84	146
O=C(CSc1n[nH]c(=O)n1C1CC1)Nc1ccc(Cl)cc1Cl	-	-	.	-	.	.
CCOc1ccc(-n2c(C)cc(C(=O)CCl)c2C)cc1	70	-	-	244	621	202
COc1ccc(OC)c(S(=O)(=O)Nc2cc(C)on2)c1	-	-	.	-	.	.
COc1ccc(NC(=O)c2sc3nc(N4CCOCC4)c4c(c3c2N)CC(C)(C)OC4)c(OC)c1	163	-	.	40	39	172
N#CC(C#N)=C1C=CC=CN1/C(=C\c1ccccc1)C(=O)c1cccs1	-	-	-	121.6	119.3	.
Cc1ccc(N2CCN(c3ccc(NCc4nc5ccccc5n4C)cc3)CC2)cc1	66	-	-	45	37	89
CCC(Oc1ccccc1)C(=O)Nc1nnc(S(=O)(=O)N2CCCC2)s1 (stereo not given)	-	-	.	-	.	.
COc1ccc(O)c(/C=N/NC(=O)CN2CCS(=O)(=O)CC2)c1	-	-	.	-	.	.
COc1cc2nc(NC(=O)c3ccc(Cl)cc3)sc(=O)c2cc1OC	68	-	.	47	50	-
Cc1cccc(Oc2nc(-c3ccccn3)nc3ccccc23)c1	-	-	-	-	.	.
Cc1cc(C(=O)Nc2cnc3ccccc3c2)ccc1[N+](=O)[O-]	-	-	-	-	.	.
O=C(Nc1cccc(-c2nc3cccnc3s2)c1)C1c2ccccc2Oc2ccccc21	440	.	-	281	75	466
Cc1ccc2nc(NC(=O)c3ccc(-c4nc5ccccc5s4)s3)sc2c1	66	-	-	69	-	89
COc1ccc(C2OC34CCCCC3C(C#N)(C#N)C2(C#N)C(=N)O4)cc1 (stereo not given)	-	-	-	53.8	35.0	.
COc1ccc(-c2cc(-c3ccccc3)c(C#N)c(S(C)(=O)=O)n2)cc1	45	-	-	103	119	99
Brc1ccc(-c2nnc3ccc(N4CCN(c5ccccc5)CC4)nn23)cc1	47	-	-	54	-	-
CC(C)(C)C(=O)NC(=S)NNC(=O)c1ccc(-c2ccccc2)cc1	72	-	92	69	84	50
CC(OC(=O)C1CC1)C(=O)Nc1cccc(S(=O)(=O)N2CCOCC2)c1 (stereo not given)	-	-	.	-	.	.
CCCCn1c(O)c(/C=C2\C=NN=C2c2ccccc2)sc1=S	-	-	-	-	.	.
COC(=O)c1c(NC(=O)c2ccoc2C)sc2c1CCC2	-	-	-	-	.	.
SMILES	XBP1 UPR activ	A1 inh	CHOP inh	CHOP UPR activ	CHOP UPR conf	XBP1 UPR conf
CC1=C(OC(=O)c2ccc(Br)cc2)C(C)(C)C(c2ccccc2)OC1=O (stereo not given)	-	-	-	-	.	.
Cc1ccc(Cl)cc1N1CCN(C(=O)Cc2cn(C)c3ccccc23)CC1	-	-	-	-	.	.
O=[N+]([O-])c1ccc(N/N=C/c2cccc(O)c2O)c(S(=O)(=O)N2CCOCC2)c1	54	-	-	133	86	33
O=C(/C(=N/N=C/c1ccc(O)c(O)c1)c1ccccc1)c1ccccc1	41	-	-	86	63	30
Cc1ccc(NC(=O)/C(C#N)=C/c2cn(CC(=O)NCc3ccco3)c3ccccc23)cc1C	235	?	-	124	-	-
O=C(Cc1cnn(-c2ccccc2)c1)c1ccc(O)c(O)c1O	-	-	-	-	.	.
Cc1ccc(C(=O)O/N=C(\N)Cc2cccs2)c(Cl)c1	-	-	.	-	.	.
Cc1cccc2sc(NC(=O)c3cc(S(=O)(=O)N(C)C)ccc3N3CCCC3)nc12	55	-	-	63	47	78
COC(=O)c1ccc(-n2c(C)cc(C(=O)CCl)c2C)cc1	74	-	90	502	268	-
CCOC(=O)C1=C(COC(=O)Cc2ccc(Br)cc2)NC(=O)NC1C (stereo not given)	-	-	.	-	.	.
Oc1ccc(/C=N/Nc2nc(N3CCCC3)nc(N3CCCC3)n2)cc1O	67	-	-	257	180	44
CCc1nnc(NC(=O)CSc2nc(-c3ccccc3)cc(-c3ccc(OC)cc3)c2C#N)s1	58	-	-	93	105	-
COc1ccc(NC(=O)C(=O)N/N=C\c2ccc(CNC(=O)C(=O)Nc3ccc(C)c(C)c3)o2)c(OC)c1	50	24	.	135	41	52
CC1Nc2ncnc(N3CCN(c4ccccc4)CC3)c2N(Cc2ccc(Br)cc2)C1=O (stereo not given)	-	-	.	-	.	.
CCOC(=O)c1ccc(-c2ccc(/C=N/NC(=O)CN(c3cccc(C)c3)S(C)(=O)=O)o2)cc1	115	17	79	55	50	48
C=C(C)COc1ccc(-c2ncncc2-c2ccc(Br)cc2)c(O)c1	-	-	.	-	.	.
CC1=CC(=O)C(C(C)C)=C/C1=N/OC(=O)c1cccc([N+](=O)[O-])c1	-	-	-	73.4	48.2	.
CCc1cc2c(=O)c(-c3cnn(-c4ccccc4)c3)c(C)oc2cc1OCC(=O)Nc1cccc(C)c1	75	7.9	94	148	78	121
O=C(NCc1ccccc1Cl)c1cccc2c1C(=O)c1ccc(-c3ccc(OC(F)(F)F)cc3)cc1S2(=O)=O	164	10	.	128	85	115
O=C1CC(c2ccc(O)c(O)c2)Oc2c1ccc(O)c2O (stereo not given)	-	-	-	-	.	.
Cc1ccccc1C(=O)N[C@H](C(=O)OCC(=O)NC1CC1)C(C)C	-	-	.	-	.	.
COc1ccc(CN(C)C(=O)c2cnc(C)cn2)c(OC)c1OC	-	-	.	-	.	.
Cn1c(=O)c2c(SCC(=O)Nc3ccccc3F)nc(-c3ccccc3F)nc2n(C)c1=O	355	-	.	55	101	73
COc1ccc(NS(=O)(=O)c2cc(NC(=O)c3ccc(=O)[nH]c3)ccc2N2CCCC2)cc1	-	-	.	-	.	.
O=C(CN1CCCC(O)C1)N1c2ccccc2Sc2ccc(C(F)(F)F)cc21 (stereo not given)	-	-	-	-	.	.
